The record followed here is ChEMBL document CHEMBL1641580, “Identification of 3-phenylaminoquinolinium and 3-phenylaminopyridinium salts as new agents against opportunistic fungal pathogens” (Bioorg Med Chem, 2011).

Series [1] in a line: Cytotoxicity against african green monkey Vero cells. Format: cell-based. Particulars: chlorocebus sabaeus, read-out: TC50 (the source's name). The method, boiled down: (§1)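 Vero kidney fibroblasts seeded at 25,000 cells/well and grown 24 h, then exposed to samples up to 20 µg/ml for 48 h. Viable cells measured by neutral red assay. IC50 taken from growth-inhibition vs concentration curves. DMSO served as vehicle control.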

The test system of series [2] is Candida albicans. Put plainly: Antifungal activity against Candida albicans ATCC 90028 assessed as inhibition of fungal growth by alamar blue assay. Format: functional, organism-based. The method, boiled down:
(§2)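 Broth microdilution modified from NCCLS. DMSO stocks serially diluted in saline and plated in duplicate. Inoculum set by 0.5 McFarland standard. Media: C. albicans in SDB or RPMI 1640; C. neoformans in SDB; A. fumigatus in RPMI-1640 + 5% Alamar Blue. Highest final concentration 20 µg/mL. Plates read before and after incubation by fluorescence 544ex/590em (A. fumigatus) or OD 630 nm. IC50 from percent growth vs concentration.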
Background: Alamar Blue is a resazurin reagent that responds to reducing activity.

For series [3], the system named is Cryptococcus neoformans. Put plainly: Antifungal activity against Cryptococcus neoformans ATCC 90113 by microscopy. Format: functional. The method, boiled down:
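Modified NCCLS microdilution. Samples in DMSO serially diluted in saline and tested in duplicate against inocula standardized to 0.5 McFarland. Highest final concentration 20 µg/mL. MIC read visually as the lowest concentration with no detectable growth (for Alamar Blue wells, no blue-to-pink change).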

Series [4] concerns Cryptococcus neoformans. Put plainly: Antifungal activity against Cryptococcus neoformans at 20 ug/mL.
Series [5] can be described thus: Cytotoxicity against african green monkey Vero cells after 48 hrs by neutral red assay. Format: cell-based. Particulars: chlorocebus sabaeus, read-out: TC50. The method, boiled down:
as §1

Series [6] concerns Cryptococcus neoformans. Put plainly: Antifungal activity against Cryptococcus neoformans ATCC 90113 assessed as inhibition of fungal growth by alamar blue assay. Format: functional, organism-based. The method, boiled down:
as §2

Series [7] has as its system Aspergillus fumigatus. Put plainly: Fungicidal activity against Aspergillus fumigatus ATCC 90906. Format: functional.
The subject of series [8] is Aspergillus fumigatus. Put plainly: Antifungal activity against Aspergillus fumigatus ATCC 90906 assessed as inhibition of fungal growth by alamar blue assay. Particulars: Aspergillus fumigatus, ATCC 90906; read-out: IC50. Format: functional, organism-based. The method, boiled down:
as §2

Series [9] concerns Candida albicans. Put plainly: Antifungal activity against Candida albicans ATCC 90028 by microscopy. Format: functional. The method, boiled down:
(§3)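 Modified NCCLS microdilution. Samples in DMSO serially diluted in saline and tested in duplicate against inocula standardized to 0.5 McFarland. Broths: C. albicans SDB or RPMI 1640; C. neoformans SDB; A. fumigatus YM broth. Highest final concentration 20 µg/mL. MIC read visually as the lowest concentration with no detectable growth (for Alamar Blue wells, no blue-to-pink change).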

The test system of series [10] is Candida albicans. Put plainly: Fungicidal activity against Candida albicans ATCC 90028. Format: functional.
Series [11] deals with Aspergillus fumigatus. Put plainly: Antifungal activity against Aspergillus fumigatus ATCC 90906 by microscopy. Format: functional. The method, boiled down: as §3
For series [12], the system named is Cryptococcus neoformans. Put plainly: Fungicidal activity against Cryptococcus neoformans ATCC 90113. Format: functional.

Values after ≈ are worked out from the molar mass of the structure shown.

The term IC50 denotes the concentration that inhibits the measured activity by half. A word on the MIC: it is the least concentration at which growth counts as inhibited. As to `C[n+]1c2ccccc2cc2[n-]c3ccccc3c21` [CRYPTOLEPINE], the CC50 in series [1] is 3.2 µg/mL (≈ 13.8 µM). In addition, in the series with Candida albicans [2], the 50% inhibitory concentration (IC50) is 20 µg/mL (≈ 86.1 µM). Besides, the minimal inhibitory concentration (MIC) was 20 µg/mL (≈ 86.1 µM) in the series with Cryptococcus neoformans [3] and 12.5 µg/mL (≈ 53.8 µM) against Cryptococcus neoformans [4].
A word on the MFC: it is the lowest tested concentration that kills the fungus rather than only halting it. For the molecule `C[C@@H]1[C@H](O)[C@@H](C)/C=C/C=C/C=C/C=C/C=C/C=C/C=C/[C@H](O[C@@H]2O[C@H](C)[C@@H](O)[C@H](N)[C@@H]2O)C[C@@H]2O[C@](O)(C[C@@H](O)C[C@@H](O)[C@H](O)CC[C@@H](O)C[C@@H](O)CC(=O)O[C@H]1C)C[C@H](O)[C@H]2C(=O)O` [AMPHOTERICIN B], the CC50 at 48 h in series [5] was found to be 7.6 µg/mL (≈ 8.22 µM). The IC50 in the series with Cryptococcus neoformans [6] was determined as 1.3 µg/mL (≈ 1.41 µM); in the series with Aspergillus fumigatus [8], 0.7 µg/mL (≈ 0.758 µM). For the same molecule, in [1], the CC50 is 7.6 µg/mL (≈ 8.22 µM). Further, the MFC in the series on Aspergillus fumigatus [7] worked out at 5 µg/mL (≈ 5.41 µM); with Candida albicans [10], 1.3 µg/mL (≈ 1.41 µM); against Cryptococcus neoformans [12] it was 1 µg/mL (≈ 1.08 µM). For the same molecule, the results for the minimum inhibitory concentration (MIC) against Candida albicans [9] and against Aspergillus fumigatus [11] were 0.6 µg/mL (≈ 0.649 µM) and 1.3 µg/mL (≈ 1.41 µM), respectively.
